Screening results: PubChem, Johns Hopkins Ion Channel Center
KCNQ1 inh – human KCNQ1 channel inhibition. P51787. CHO-K1 KCNQ1, FluxOR thallium flux fluorescence; hits give high values. B-score at 10 µM. 1.3% of 310,000 active. AID 2642;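 active = compounds whose thallium flux B-score, printed positive for inhibition, exceeds three library SD while starting fluorescence stays within three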;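 note: channel opened by potassium depolarization with thallium stimulus after 20 min compound exposure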
KCNK3 inh – human KCNK3 channel inhibition, primary screen. O14649. CHO-KCNK3 thallium flux, FluxOR fluorescence; hits give low values. B-score at 10 µM. 0.84% of 340,000 active. AID 602410;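 active = B-score under library mean minus 4 SD, starting fluorescence ratio at most library mean plus 5 SD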;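 note: more negative B-score means stronger inhibition of thallium flux through KCNK3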
Kir21 inh – inhibitors of mouse Kir2.1 inward-rectifier potassium channel; 0.85% of 310,000 active; P35561; HEK293-Kir2.1, FluxOR thallium flux fluorescence; hits give low values; B-score at 10 µM;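 active = fluorescence ratio B-score at or below minus 3 SD of library scores, with starting-brightness B-score within 2 SD, cut at about -4.2 in these data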;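 note: channel flux triggered by added potassium and thallium sulfate stimulus; B-score of peak minus minimum fluorescence over baseline after thallium stimulus; more negative B-score means stronger Kir2.1 block with less thallium influx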
Target sequence (P35561 whole entry, looked up): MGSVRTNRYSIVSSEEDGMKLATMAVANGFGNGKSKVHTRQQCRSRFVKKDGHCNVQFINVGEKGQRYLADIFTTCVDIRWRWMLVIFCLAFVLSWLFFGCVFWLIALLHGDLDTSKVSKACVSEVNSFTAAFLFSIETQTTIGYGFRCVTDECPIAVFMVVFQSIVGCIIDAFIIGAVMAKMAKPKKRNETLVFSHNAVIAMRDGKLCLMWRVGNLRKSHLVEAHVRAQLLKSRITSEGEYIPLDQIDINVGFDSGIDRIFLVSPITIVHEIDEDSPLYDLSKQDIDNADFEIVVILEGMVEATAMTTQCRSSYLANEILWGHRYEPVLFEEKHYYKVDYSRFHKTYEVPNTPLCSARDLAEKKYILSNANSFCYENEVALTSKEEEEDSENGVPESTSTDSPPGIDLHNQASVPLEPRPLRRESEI
hERG protect – compounds protecting human hERG from proarrhythmic drug block. Q12809. CHO-hERG, FluxOR thallium flux, dofetilide IC70 present. activation (rescue from dofetilide block), less the hit threshold, % at 10 µM. 0.51% of 310,000 active. AID 1511;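 active = activation above the mean of controls blocked by dofetilide plus 5 SD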;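 note: thallium influx through hERG after potassium depolarization seen as dye fluorescence rise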
KCNQ1 act – potentiates or activates the human KCNQ1 potassium channel; P51787; CHO-K1 KCNQ1, thallium flux FluxOR fluorescence; hits give high values; B-score at 10 µM; 0.35% of 310,000 active; AID 2648;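 active = fluorescence ratio B-score, a plate-corrected score, at least three library SD, with initial intensity B-score within 5 SD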
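System: Stable KCNQ1 CHO-K1 line | Incubation: 90 min dye loading and 20 min compound exposure, both at room temperature | Measure: Ratio B score | Medium: Assay buffer for compound exposure, DMSO matched across wells | Compound dosing: Single-concentration screen | Probe or stimulus: K+/Tl+ depolarizing stimulus | Measured by: Kinetic FluxOR fluorescence, 10 s baseline plus 110 s post-stimulus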
KCNK9 block – inhibitors of human KCNK9 two-pore domain potassium channel; Q9NPC2; HEK293 KCNK9, FluxOR thallium flux fluorescence; hits give low values; B-score at 10 µM; 1.2% of 310,000 active;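 active = ratio B-score over 3 SD below the library mean, with starting fluorescence within 5 SD of its mean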;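 note: negative B-score means less thallium flux so channel inhibition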
Target sequence (Q9NPC2 whole entry, looked up, the tested form may be a part): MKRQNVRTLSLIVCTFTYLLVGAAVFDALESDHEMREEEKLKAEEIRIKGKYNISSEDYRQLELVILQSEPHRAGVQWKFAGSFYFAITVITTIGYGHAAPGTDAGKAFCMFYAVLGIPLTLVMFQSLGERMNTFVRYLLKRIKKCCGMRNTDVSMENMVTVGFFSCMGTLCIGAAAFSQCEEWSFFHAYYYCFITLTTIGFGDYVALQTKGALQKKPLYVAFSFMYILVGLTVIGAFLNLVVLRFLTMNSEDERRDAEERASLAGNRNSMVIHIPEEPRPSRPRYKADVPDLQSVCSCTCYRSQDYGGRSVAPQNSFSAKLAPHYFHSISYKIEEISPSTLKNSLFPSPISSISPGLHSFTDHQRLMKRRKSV
KCNQ1 inh valid – confirmation of human KCNQ1 potassium channel inhibitors. 93% of 1,600 active. inhibition, % at 10 µM. KCNQ1 cell line, FluxOR thallium flux fluorescence. shares compounds with KCNQ1 inh. AID 588353;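 active = primary screen active, with duplicate mean exceeding buffer control mean plus 3 SD of buffer wells, cut at about 28% in these data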
CHO Tl flux – counter-screen for KCNQ1 inhibitors: effect in parental CHO cells | shares compounds with KCNQ1 inh | parental CHO-K1, FluxOR thallium flux fluorescence ratio; hits give low values; zero means no signal rise above baseline | fluorescence ratio (Tl flux) at 10 µM | 21% of 1,600 active;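 active = mean of duplicate thallium-flux fluorescence ratios in parental host cells more than 5 SD below the buffer control mean, cut at about 0.38 in these data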;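 note: ratio is peak minus minimum fluorescence divided by baseline fluorescence; actives read low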
KCNQ1 APC inh – confirmation of human KCNQ1 potassium channel inhibitors by electrophysiology | shares compounds with KCNQ1 inh | KCNQ1-CHO cells, automated patch clamp current | calls only at 10 µM | 20% of 490 active | AID 624120;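 active = KCNQ1 current drop exceeding 3 SD of negative control wells, seen in both duplicate runs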;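 note: steady state current during a 2 s step from -80 to +40 mV; negative values mean current inhibition and positive values mean potentiation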
KCNQ2 spec – rat KCNQ2 inhibition in KCNQ1 inhibitor specificity screen. shares compounds with KCNQ1 inh. KCNQ2 cells, FluxOR thallium flux fluorescence. inhibition, % at 10 µM. 71% of 1,600 active. AID 651746;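 active = mean percent inhibition of the KCNQ2 thallium signal more than 5 SD above the buffer-only control wells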;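 note: KCNQ2 expressed in CHO cells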
KCNQ1-KCNE1 inh – selectivity of KCNQ1 inhibitors: inhibition of human KCNQ1/KCNE1 channel; shares compounds with KCNQ1 inh; AID 652147; 77% of 1,600 active; KCNQ1/KCNE1 cells, FluxOR thallium flux fluorescence; inhibition, % at 10 µM;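 active = mean percent inhibition of duplicate wells above the buffer-only control mean plus 3 SD of those controls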
KCNK9 block conf – confirmation of human KCNK9 potassium channel inhibitors. shares compounds with KCNK9 block. HEK293 KCNK9 cells, FluxOR thallium flux fluorescence. inhibition, % at 10 µM. 43% of 4,900 active. AID 492992;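 active = thallium signal inhibited by more than 5 SD of the compound-free buffer control wells, on both duplicate plates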
Kir2-1 spec – tests whether KCNK9 modulators also affect mouse Kir2.1; shares compounds with KCNK9 block; 4% of 4,900 active; inhibition, % at 10 µM; Kir2.1 cells, FluxOR thallium flux fluorescence;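 active = thallium signal drop more than 5 SD beyond the mean of the no-compound control wells, seen in both duplicate plates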;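 note: signal is fluorescence rise after thallium addition divided by baseline fluorescence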
HEK293 Tl ctr – non-induced cell nonspecific activity of KCNK9 modulators | inhibition, % at 10 µM | 40% of 4,900 active | shares compounds with KCNK9 block | non-induced KCNK9-HEK293, FluxOR thallium flux;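 active = thallium signal drop beyond 5 SD of the untreated control mean, on both duplicate plates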
KCNK3 inh conf – human KCNK3 channel inhibition, confirmation assay; shares compounds with KCNK3 inh; CHO-KCNK3 thallium flux, FluxOR fluorescence; 0% buffer, 100% carvedilol maximal block; ratio percent of control, % at 10 µM; 99% of 2,400 active; AID 651638;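 active = ratio percent of control, averaged over triplicates, above buffer control mean plus 5 SD, cut at about 64% in these data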;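 note: ratio is the fluorescence rise from min to max over baseline after thallium stimulus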
KCNK3 noninduced – KCNK3 inhibitor counter-screen hit in non-induced cells | shares compounds with KCNK3 inh | non-induced KCNK3 parental cells, FluxOR thallium flux; hits give low values | thallium flux ratio (lower = more inhibition) at 10 µM | 40% of 2,400 active | AID 651747;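 active = thallium flux ratio, averaged over three wells, more than 5 SD below the buffer control mean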;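 note: host cells are CHO cells without KCNK3 induction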
A number is an active result; 0 = inactive; - = no result given; + = active, no number. Hits are enriched below; roughly 3.8% of the tested compounds scored in any of these assays.

SMILES	KCNQ1 inh	KCNK3 inh	Kir21 inh	hERG protect	KCNQ1 act	KCNK9 block	KCNQ1 inh valid	CHO Tl flux	KCNQ2 spec	KCNQ1-KCNE1 inh	KCNK3 inh conf	KCNK3 noninduced	others
CCc1ccc(CN(C)C(=O)c2cc(COc3cccc4cnccc34)on2)cc1	11	-13.8	0	0	0	-10.1	160.0	0.326	132.0%	+	126.7	0.147	KCNK9 block conf=0;Kir2-1 spec=0;HEK293 Tl ctr=0
Cc1ccc(-c2cc(C(=O)Nc3cc(C)on3)c3ccccc3n2)cc1	0	0	0	0	0	0	-	-	-	-	-	-
CC(C(=O)NCC1CCCCC1)N(C)Cc1ccc(Br)cc1 (configuration not stated)	8	-15	0	0	0	0	69.0	0	92.0%	66.0%	120.7	0.156
COCC(C)N1C(=O)Cc2c1nc(N)c1c(N)nc(N3CCN(c4ccccc4F)CC3)c(C#N)c21 (configuration not stated)	6	0	0	0	0	-10.7	151.5	0	0	+	114.7	0.147	KCNQ1 APC inh=0;KCNK9 block conf=62.0%;Kir2-1 spec=0;HEK293 Tl ctr=0
Cc1ccc(NC(=S)Nc2cccnc2)c(S(=O)(=O)N2CCCCC2)c1	13	-11.9	0	0	0	0	97.0	0	0	68.5%	110.3	0	KCNQ1 APC inh=0
COc1cc(OC)cc(OC(=O)C2CCN(C(=O)c3ccc(Cl)cc3)CC2)c1	-	0	-	-	-	-	-	-	-	-	-	-
S=C(NCc1ccccc1)NC1CCCc2ccccc21 (configuration not stated)	8	-13.4	-6.22	0	0	0	0	0	66.0%	0	112.0	0
COc1ccc(NC(=O)CCCNC(=O)c2ccc(Cl)cc2)cc1S(=O)(=O)N1CCCCC1	-	0	-	-	-	-	-	-	-	-	-	-
O=C(O)c1cccc(NC2=C(Cl)C(=O)c3ccccc3C2=O)c1	16	-8.71	-7.33	0	0	0	155.0	0.28	118.7%	+	126.3	0.123
CC1CCC2(CC1)NC(=O)N(NC(=O)c1cccc(N(C)C)c1)C2=O (configuration not stated)	-	0	-	-	-	-	-	-	-	-	-	-
CC(C)CCN1C(Nc2ccccc2)=NC[C@@H]1Cc1ccccc1	0	0	0	0	0	0	-	-	-	-	-	-
CCOc1ccc(N2C(=O)c3cccnc3C2Nc2ccc(C)cc2)cc1 (configuration not stated)	0	0	0	0	0	0	-	-	-	-	-	-	KCNK9 block conf=0;Kir2-1 spec=0;HEK293 Tl ctr=0
CCc1cc(=S)n2c([nH]c3ccccc32)c1C#N	11	-9.35	0	0	0	0	102.5	0	112.0%	81.5%	137.3	0.0573	KCNQ1 APC inh=0
COC(=O)CSc1nc(SCc2ccccc2Cl)nc2c1CCCC2	0	0	0	0	0	0	-	-	-	-	-	-	KCNK9 block conf=0;Kir2-1 spec=0;HEK293 Tl ctr=0
CC(C)c1cc(NC(=O)c2ccccc2)cc(C(C)C)c1O	0	0	0	0	0	0	-	-	-	-	-	-
Cc1nc(N2CCN(Cc3ccc4c(c3)OCO4)CC2)c2cc(-c3ccccc3)sc2n1	7	-10.1	0	0	0	0	118.0	0	111.0%	130.0%	94.7	0	KCNQ1 APC inh=0
COc1ccc(NC(=O)c2sc3nc(C)nc(N4CCN(c5ccccn5)CC4)c3c2C)cc1Cl	9	-12.3	0	0	0	0	97.5	0	88.0%	105.0%	118.0	0.154	KCNQ1 APC inh=0
Cc1cc(C)c(CN2CCCC(CNC(=O)c3ccc(F)cc3)C2)c(-n2cccn2)c1 (configuration not stated)	0	0	0	0	0	0	-	-	-	-	-	-
CSc1ccc(CN(C)C(C)C(=O)NCC2CCCCC2)cc1 (configuration not stated)	6	-9.36	0	0	0	0	65.5	0	69.0%	79.5%	95.3	0
COc1cc(C)c(NC(=O)C(=S)NCCc2ccccc2)cc1C	0	0	0	0	0	0	-	-	-	-	-	-	KCNK9 block conf=0;Kir2-1 spec=0;HEK293 Tl ctr=0
COc1cc(NC(=O)CN2C(=O)COc3ccccc32)cc(OC)c1	-	0	-	-	-	-	-	-	-	-	-	-
COc1ccc(N2CCN(c3ncnc4scc(-c5ccccc5)c34)CC2)cc1	6	-11.1	0	0	0	-12.1	93.0	0	106.3%	108.0%	116.7	0	KCNQ1 APC inh=0;KCNK9 block conf=28.5%;Kir2-1 spec=0;HEK293 Tl ctr=0
O=C(NC1CCCC1)c1ccc2c(c1)N(Cc1ccc(F)cc1)CCS2	9	-9.26	0	0	0	-13.9	75.5	0	98.0%	90.5%	96.3	0	KCNK9 block conf=74.5%;Kir2-1 spec=0;HEK293 Tl ctr=41.5%
CC1CCN(C(=O)CN2C(=O)C(=O)N(C)C2=O)c2ccccc2S1 (configuration not stated)	-	0	-	-	-	-	-	-	-	-	-	-
CC(C(=O)NCC1CCCCC1)N(C)Cc1ccc(Cl)cc1 (configuration not stated)	9	-9.72	0	0	0	-7.17	75.5	0.376	68.7%	98.5%	105.3	0
Cc1ccc(S(=O)(=O)N(C)C)cc1NC(=O)COC(=O)c1ccc2ccccc2n1	-	0	-	-	-	-	-	-	-	-	-	-
O=C(O)c1ccc(NC2=C(Cl)C(=O)c3ccccc3C2=O)cc1	15	-11.7	-9.06	0	0	-12.4	167.0	0.261	117.7%	+	137.0	0.0923
O=C(NCc1cccnc1)C1CC(c2ccccc2Cl)=NO1 (configuration not stated)	0	0	0	0	0	0	-	-	-	-	-	-
